According to ChEMBL document CHEMBL1155856, “Synthesis and anti-inflammatory activity of 2-(2-aroylaroxy)-4,6-dimethoxy pyrimidines” (Bioorg Med Chem Lett, 2008):
Activity calls are given as the source filed them. The calls are words filed in the database; no cut-off is given here.

Assays:
Rattus norvegicus [1] = test: Toxicity in albino rat assessed as ulcerogenic activity at 100 mg/kg, po after 5 hrs; assay type: organism-based; set-up: dose 100 mg/kg, route oral; details: in vivo
Procedure, shortened: (§1)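 Groups of 10 rats (200–230 g) fasted 24 h, then given an oral dose of test compound; controls undosed. Killed 5 h after dosing. Stomach and small intestine examined under microscope for hyperaemia, epithelial shedding, petechiae, frank haemorrhage, and erosion or discrete ulceration with or without perforation; scored as % of animals affected.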

[2] = target: Phospholipase A2 (Rattus norvegicus) (UniProt P04055); test: Inhibition of rat PLA2 using [14C]oleate labeled autoclaved Escherichia coli at 10 ug
Procedure, shortened: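 Enzyme amount set for 10–15% hydrolysis over 60 min at 37 °C. Stopped with 2.0 N HCl plus fatty-acid-free BSA, centrifuged at 20,000g for 5 min. Released [14C]oleic acid in the supernatant counted by liquid scintillation.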

Rattus norvegicus [3] = test: Toxicity in albino rat with hyperemia assessed as ulcerogenic activity at 200 mg/kg, po after 5 hrs; assay type: organism-based; set-up: dose 200 mg/kg, route oral; details: in vivo; procedure, shortened: as §1
Rattus norvegicus [4] = test: Toxicity in albino rat assessed as ulcerogenic activity at 400 mg/kg, po after 5 hrs; assay type: organism-based; set-up: dose 400 mg/kg, route oral; details: in vivo; procedure, shortened: as §1
Rattus norvegicus [5] = test: Antiinflammatory activity against carrageenan-induced acute paw edema in albino rat assessed as reduction of edema at 40 mg/kg, po after 3 hrs relative to control; assay type: functional
Procedure, shortened: (§2)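 Groups of five rats (125–160 g) dosed with test compound; 30 min later 0.2 mL of 1% carrageenan in 0.9% NaCl injected subcutaneously into the plantar aponeurosis of the hind paw. Paw volume read by water plethysmometer at baseline and at 3 h. Mean increase compared with carrageenan-only control group (five rats); % inhibition = (1 − Gt/Gc) × 100.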

Rattus norvegicus [6] = test: Toxicity in albino rat with hyperemia assessed as ulcerogenic activity at 400 mg/kg, po after 5 hrs; assay type: organism-based; set-up: dose 400 mg/kg, route oral; details: in vivo; procedure, shortened: as §1
Rattus norvegicus [7] = test: Antiinflammatory activity against carrageenan-induced acute paw edema in albino rat assessed as reduction of edema at 20 mg/kg, po after 3 hrs relative to control; assay type: functional; procedure, shortened: as §2
Rattus norvegicus [8] = test: Antiinflammatory activity against carrageenan-induced acute paw edema in albino rat assessed as reduction of edema at 80 mg/kg, po after 3 hrs relative to control; assay type: functional; procedure, shortened: as §2
Oryctolagus cuniculus = organism: Oryctolagus cuniculus; test: Inhibition of rabbit distal colon cyclooxygenase at 10 uM
Procedure, shortened: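 Microsomal fraction from rabbit distal colon mucosa, homogenized and washed in 0.1 M Tris pH 8.0, used fresh. Preincubated with test agent 10 min at 37 °C in Tris-HCl pH 8.0 with 2 mM reduced glutathione, 5 mM L-tryptophan and 1 µM hematin. Then 20 µM arachidonic acid with trace [1-14C]arachidonate added, 5 min at 37 °C. Stopped with cold ether/methanol/0.2 M citric acid. PGE2 separated by RP-HPLC and counted by scintillation; inhibition vs paired controls.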

Rattus norvegicus [9] = test: Toxicity in albino rat assessed as ulcerogenic activity at 200 mg/kg, po after 5 hrs; assay type: organism-based; set-up: dose 200 mg/kg, route oral; details: in vivo; procedure, shortened: as §1
Rattus norvegicus [10] = test: Toxicity in albino rat with hyperemia assessed as ulcerogenic activity at 100 mg/kg, po after 5 hrs; assay type: organism-based; set-up: dose 100 mg/kg, route oral; details: in vivo; procedure, shortened: as §1
[11] = Toxicity in po dosed albino mouse; assay type: organism-based; details: in vivo, read-out: ALD50
Procedure, shortened: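 Albino mice (25–30 g), in groups of 10, were given test compound at several dose levels. Percent mortality in each group was recorded 24 h after dosing. The approximate 50% lethal dose (ALD50) was calculated by Smith's method.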

Rattus norvegicus [12] = test: Antiinflammatory activity against carrageenan-induced acute paw edema in po dosed albino rat assessed as reduction of edema; assay type: functional; procedure, shortened: as §2

Phospholipase A2 (Rattus norvegicus), sequence (P04055 whole entry): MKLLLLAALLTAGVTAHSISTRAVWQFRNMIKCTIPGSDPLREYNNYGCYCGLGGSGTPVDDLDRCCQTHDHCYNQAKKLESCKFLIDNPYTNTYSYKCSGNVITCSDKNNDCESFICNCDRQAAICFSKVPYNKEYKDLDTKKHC

CC(=O)Oc1ccccc1C(=O)O [ASPIRIN]
Activity (Rattus norvegicus [1]): 80%
inhibition [2]: 90%
Activity (Rattus norvegicus [3]): 60%
Activity (Rattus norvegicus [4]): 90%
inhibition in vivo at 40 mg/kg (Rattus norvegicus [5]): 38.8%
Activity (Rattus norvegicus [6]): 90%
inhibition in vivo at 20 mg/kg (Rattus norvegicus [7]): 29.9%
inhibition in vivo at 80 mg/kg (Rattus norvegicus [8]): 61.4%
inhibition (Oryctolagus cuniculus): 99%
Activity (Rattus norvegicus [9]): 90%
Activity (Rattus norvegicus [10]): 30%

COc1cc(OC)nc(Oc2ccc(F)cc2C(=O)c2ccc(C)cc2)n1
Activity (Rattus norvegicus [1]): 10%
inhibition [2]: 20%
Activity (Rattus norvegicus [3]): 90%
LD50 [11]: > 1000 mg/kg
Activity (Rattus norvegicus [4]): 40%
inhibition in vivo at 40 mg/kg (Rattus norvegicus [5]): 29.1%
ED50 (Rattus norvegicus [12]): 62.5 mg/kg
Activity (Rattus norvegicus [6]): 100%
inhibition in vivo at 20 mg/kg (Rattus norvegicus [7]): 19.4%
inhibition in vivo at 80 mg/kg (Rattus norvegicus [8]): 58.2%
inhibition (Oryctolagus cuniculus): 40%
Activity (Rattus norvegicus [9]): 20%
Activity (Rattus norvegicus [10]): 70%

COc1cc(OC)nc(Oc2ccc(C)cc2C(=O)c2ccc(C)cc2)n1
Activity (Rattus norvegicus [1]): 20%
inhibition [2]: 10%
Activity (Rattus norvegicus [3]): 70%
LD50 [11]: > 1000 mg/kg
Activity (Rattus norvegicus [4]): 40%
inhibition in vivo at 40 mg/kg (Rattus norvegicus [5]): 45.8%
ED50 (Rattus norvegicus [12]): 60.2 mg/kg
Activity (Rattus norvegicus [6]): 100%
inhibition in vivo at 20 mg/kg (Rattus norvegicus [7]): 20.2%
inhibition in vivo at 80 mg/kg (Rattus norvegicus [8]): 55.3%
inhibition (Oryctolagus cuniculus): 87%
Activity (Rattus norvegicus [9]): 30%
Activity (Rattus norvegicus [10]): 50%

COc1cc(OC)nc(Oc2ccc(C)cc2C(=O)c2ccc(Cl)cc2)n1
Activity (Rattus norvegicus [1]): 40%
inhibition [2]: 80%
Activity (Rattus norvegicus [3]): 40%
LD50 [11]: > 1000 mg/kg
Activity (Rattus norvegicus [4]): 80%
inhibition in vivo at 40 mg/kg (Rattus norvegicus [5]): 21.5%
ED50 (Rattus norvegicus [12]): 77.5 mg/kg
Activity (Rattus norvegicus [6]): 60%
inhibition in vivo at 20 mg/kg (Rattus norvegicus [7]): 11.5%
inhibition in vivo at 80 mg/kg (Rattus norvegicus [8]): 45.5%
Activity (Oryctolagus cuniculus): inactive
Activity (Rattus norvegicus [9]): 50%
Activity (Rattus norvegicus [10]): 20%

COc1cc(OC)nc(Oc2ccc(Cl)cc2C(=O)c2ccc(Cl)cc2)n1
Activity (Rattus norvegicus [1]): 10%
inhibition [2]: 40%
Activity (Rattus norvegicus [3]): 60%
LD50 [11]: > 1000 mg/kg
Activity (Rattus norvegicus [4]): 40%
inhibition in vivo at 40 mg/kg (Rattus norvegicus [5]): 29.5%
ED50 (Rattus norvegicus [12]): 78.3 mg/kg
Activity (Rattus norvegicus [6]): 100%
inhibition in vivo at 20 mg/kg (Rattus norvegicus [7]): 13.4%
inhibition in vivo at 80 mg/kg (Rattus norvegicus [8]): 58.7%
inhibition (Oryctolagus cuniculus): 20%
Activity (Rattus norvegicus [9]): 20%
Activity (Rattus norvegicus [10]): 40%

CCCCC1C(=O)N(c2ccccc2)N(c2ccccc2)C1=O [PHENYLBUTAZONE]
Activity (Rattus norvegicus [1]): 30%
inhibition [2]: 85%
Activity (Rattus norvegicus [3]): 60%
Activity (Rattus norvegicus [4]): 90%
inhibition in vivo at 40 mg/kg (Rattus norvegicus [5]): 34.1%
Activity (Rattus norvegicus [6]): 90%
inhibition in vivo at 20 mg/kg (Rattus norvegicus [7]): 29.6%
inhibition in vivo at 80 mg/kg (Rattus norvegicus [8]): 51.9%
inhibition (Oryctolagus cuniculus): 89%
Activity (Rattus norvegicus [9]): 60%
Activity (Rattus norvegicus [10]): 30%

COc1cc(OC)nc(Oc2ccc(Br)cc2C(=O)c2ccc(Cl)cc2)n1
Activity (Rattus norvegicus [1]): 5%
inhibition [2]: 30%
Activity (Rattus norvegicus [3]): 70%
LD50 [11]: > 1000 mg/kg
Activity (Rattus norvegicus [4]): 15%
inhibition in vivo at 40 mg/kg (Rattus norvegicus [5]): 33.2%
ED50 (Rattus norvegicus [12]): 77.2 mg/kg
Activity (Rattus norvegicus [6]): 90%
inhibition in vivo at 20 mg/kg (Rattus norvegicus [7]): 13.7%
inhibition in vivo at 80 mg/kg (Rattus norvegicus [8]): 57.7%
inhibition (Oryctolagus cuniculus): 70%
Activity (Rattus norvegicus [9]): 10%
Activity (Rattus norvegicus [10]): 50%

COc1cc(OC)nc(Oc2ccc(F)cc2C(=O)c2ccc(Cl)cc2)n1
Activity (Rattus norvegicus [1]): 10%
inhibition [2]: 60%
Activity (Rattus norvegicus [3]): 60%
LD50 [11]: > 1000 mg/kg
Activity (Rattus norvegicus [4]): 12%
inhibition in vivo at 40 mg/kg (Rattus norvegicus [5]): 48.6%
ED50 (Rattus norvegicus [12]): 51.2 mg/kg
Activity (Rattus norvegicus [6]): 90%
inhibition in vivo at 20 mg/kg (Rattus norvegicus [7]): 29.9%
inhibition in vivo at 80 mg/kg (Rattus norvegicus [8]): 88.6%
Activity (Oryctolagus cuniculus): inactive
Activity (Rattus norvegicus [9]): 20%
Activity (Rattus norvegicus [10]): 30%
